# sdo1 growth: sdo1-depleted yeast growth rescue. z-score at 10 µM. 0.21% of 140,000 active. S. cerevisiae sdo1-depleted JHY4D growth rescue, OD600 30 h; active compounds read high; pdr5 snq2 efflux-pump mutant strain. AID 817;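 active means z-score above 3 at both the 24 hr and the 30 hr optical density reads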
# STAT1 activator: STAT1 signaling activation; 2.6% of 200,000 active; AID 932; NIH 3T3 STAT1-luciferase reporter, IFN-gamma, luminescence; 100% = IFN-gamma alone, no compound; activation (% of control), % at 5.5 µM;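 active means activation above the screen-wide mean activation plus 3 SD, cut at about 130% in these data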
# FLuc stim CS: firefly luciferase counter-screen for stimulation assays. AID 1027. 200,000 tested, under 10 active. activation factor at 10 µM. ATPlite luciferase biochemical, luminescence, 10 min; 0 = ATP-free wells, 1 = DMSO control. P08659;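 active means luciferase activation factor, scaled between plate controls, of at least 2 with compound at 10 µM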
# Target sequence (P08659 whole entry, looked up): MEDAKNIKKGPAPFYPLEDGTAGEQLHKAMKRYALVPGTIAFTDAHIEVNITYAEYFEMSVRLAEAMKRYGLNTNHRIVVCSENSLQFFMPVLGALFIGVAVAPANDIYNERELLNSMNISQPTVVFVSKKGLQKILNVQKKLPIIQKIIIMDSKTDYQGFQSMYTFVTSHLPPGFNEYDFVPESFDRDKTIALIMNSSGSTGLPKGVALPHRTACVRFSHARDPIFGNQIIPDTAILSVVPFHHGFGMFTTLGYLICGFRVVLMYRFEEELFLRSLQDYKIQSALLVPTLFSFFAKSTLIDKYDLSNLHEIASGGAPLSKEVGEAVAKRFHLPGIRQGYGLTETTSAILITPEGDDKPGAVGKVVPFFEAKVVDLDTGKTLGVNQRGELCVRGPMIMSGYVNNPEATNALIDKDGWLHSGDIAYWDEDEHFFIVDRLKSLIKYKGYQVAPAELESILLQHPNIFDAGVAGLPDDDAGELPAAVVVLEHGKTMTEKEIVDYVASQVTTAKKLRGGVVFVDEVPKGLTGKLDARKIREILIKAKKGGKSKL
#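 System: luciferase plus luciferin reagent, cell-free; medium: PBS as buffer for the ATP substrate; dosing: test compounds dosed from 2 mM stocks in 100% DMSO; timing: 10 min post-reagent at room temperature; measured by: luminescence measurement of luciferase light output; evaluation: luciferase activation, seen as luminescence increase over controls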
# APP 5'UTR act: APP 5'UTR luciferase reporter activation; SH-SY5Y APP 5'UTR luciferase reporter, luminescence; zero percent = DMSO vehicle wells; activation, % at 2 µM; 1% of 190,000 active;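 active means activation above a set limit, based on mean plus 3 SD of controls, cut at about 140% in these data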
# NF-kB neuron act: raises NF-kB expression in human neuronal cells. NF-kB reporter expression; active compounds read high. fold change at 12.5 µM. 1.6% of 190,000 active. AID 1239; in the data active means fold change above about 3.3
# FLuc inhib CS: counter-screen for luciferase assay inhibitors: firefly luciferase inhibition | inhibition, % at 10 µM | 1.5% of 200,000 active | P08659 | ATPLite firefly luciferase biochemical luminescence, 10 min;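 active means inhibition above about 50% when tested at 10 µM, limit read from the data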
# Hits are given with their value; 0 = inactive; - = no result shown. This is a sample that favours compounds with a hit; in the whole collection about 4.3% have one here.
SMILES,sdo1 growth,STAT1 activator,FLuc stim CS,APP 5'UTR act,NF-kB neuron act,FLuc inhib CS
COc1cccc(C(=O)/C=C/Nc2cc(C)ccc2O)c1,0,133.9,0,0,25.4,61.6
COc1cccc2sc(N3CCN(c4nc5ccccc5s4)CC3)nc12,0,0,0,0,0,0
C/C(=N\NC(=O)c1ccn(C)n1)c1ccc(NC(=O)C2CCCC2)cc1,0,135,0,0,0,0
Cc1nnc(NC(=O)c2ccc3ccccc3n2)s1,-,138,0,0,0,0
O=C(COc1nncc2ccccc12)NCC(F)(F)F,-,0,0,0,0,0
Cc1ccc(SCc2nc(-c3ccccn3)no2)cc1,0,0,0,0,0,0
C/C(=N\NC(=O)c1cccc(S(=O)(=O)Nc2cccc(Cl)c2)c1)c1cccs1,0,0,0,0,0,0
COC(=O)c1ccc(N/C(=N/S(=O)(=O)c2ccccc2)c2ccccc2)cc1,0,0,0,0,0,0
O=C1OCC2=C1C(c1ccc(F)cc1)c1cc3c(cc1N2)OCO3 (stereo unspecified),-,0,0,0,0,0
CCOC(=O)Cc1cc(=O)n2[nH]c(-c3ccccc3)cc2n1,0,0,0,0,0,0
CCCN1CCN(C(=O)c2ccccc2-c2nc3ccccc3s2)CC1,-,0,0,0,0,0
O=c1c2ccccc2nnn1COc1ccc(F)cc1Cl,-,144,0,0,0,0
Cc1cc(C(=O)COC(=O)c2ccc3c(c2)OCO3)c(C)n1CC1CCCO1 (stereo unspecified),-,0,0,0,0,67
O=C(NCCc1ccccc1)c1ccc2nccnc2c1,-,0,0,0,0,77
COc1ccc(-c2cc(C(F)(F)F)nc(-n3cc(Cl)cn3)n2)cc1,0,0,0,0,0,0
CC(=O)c1ccc(NC(=O)C2CC(=O)N(C(C)C)C2)cc1 (stereo unspecified),-,0,0,0,-,0
O=C(c1ccco1)N1c2ccccc2Sc2ccccc21,0,0,0,0,0,0
NC(=O)c1c(NC(=O)c2cnccn2)sc2c1CCCC2,-,134.7,0,0,0,0
CC(=C/c1ccccc1)/C=N/NC(=O)c1ccc2nc[nH]c2c1,0,0,0,0,0,81.9
CCc1nnc2c3cnn(-c4ccccc4)c3ncn12,0,133,0,0,0,0
CC(=O)c1cccc(NC(=S)NC(=O)c2ccccc2Cl)c1,0,0,0,0,0,0
CC(C)c1ccc(OCc2nc(-c3ccccn3)no2)c(Br)c1,0,138,0,182,5.4,0
CN1Cc2cccc3c2C(Cc2ccccc2S3)C1 (stereo unspecified),0,0,0,0,0,0
COc1ccc(OCC(=O)N/N=C/c2ccc(N(C)C)cc2)cc1,-,0,0,0,0,62.8
c1ccc(C2=NNC(=NC3CC3)SC2)cc1,0,0,0,0,0,62
SMILES,sdo1 growth,STAT1 activator,FLuc stim CS,APP 5'UTR act,NF-kB neuron act,FLuc inhib CS
COc1ccc(N2CCN(CC(=O)Nc3ccc(-n4cnnn4)cc3)CC2)cc1,0,0,0,0,0,0
CCc1c(C)[nH]n(-c2nc(-c3ccccc3)cs2)c1=O,-,0,0,0,0,0
CCOC(=O)N1CCC(NC(=O)c2cnc3n(c2=O)CCS3)CC1,-,0,0,0,0,0
C/C(=N/NC(=O)c1ccoc1C)c1ccc(NC(=O)C2CCCC2)cc1,0,136,0,161,0,0
Cc1nc2ccc(NC(=O)Cc3cccc(F)c3)cc2s1,-,0,0,0,0,0
CCCCn1c(/N=C/c2ccc(N(C)C)cc2)nc2ccccc21,0,0,0,0,0,60.8
Clc1ccc(SCc2cc(-c3ccccc3)no2)cc1,0,0,0,0,0,0
COc1cccc2sc(N(C)c3ccccc3)nc12,0,150,0,218,5.8,85
CCOC(=O)N1CCC(n2c(SCC(=O)NCCc3ccc(S(N)(=O)=O)cc3)nc3ccccc3c2=O)CC1,-,0,0,0,0,0
c1ccc2[nH]c(SCC3CCCCO3)nc2c1 (stereo unspecified),-,131,0,152,3.7,0
COc1ccc(-n2nc3cc(C)c(NC(=O)C(C)C)cc3n2)cc1,0,139,0,0,0,0
O=C(/C=C/c1ccc[nH]1)c1ccccc1,-,0,0,0,0,0
COc1ccc(C(=O)Nc2nc3c(s2)Cc2cc(OC)ccc2-3)cc1,0,0,0,0,0,0
O=C(c1ccc2c(c1)OCCCO2)c1cccs1,0,0,0,140.0,3.97,0
COc1cc(/C=C/c2nnc3c4ccccc4ncn23)cc(OC)c1OC,0,0,0,0,0,0
Cc1cccc(NC(=O)c2cnc3n(c2=O)CCS3)c1,0,132,0,0,0,0
Cc1[nH]n(-c2ccc([N+](=O)[O-])cc2)c(=O)c1C=NCC1CCCO1 (stereo unspecified),-,135,0,0,0,0
Cc1nc(SCc2ccccc2)nc2c1CCC2,-,148,0,0,0,0
Fc1ccc(N2CCN(Cc3cnc(Cl)s3)CC2)cc1,-,0,0,0,0,0
CC(C)CC(=O)O/N=C1\C(=O)N(Cc2ccc(Cl)cc2)c2ccc([N+](=O)[O-])cc21,0,0,0,-,0,0
COc1ccc(C(=O)/C=C/Nc2cccc(O)c2)cc1,0,0,0,194.7,13.5,95.2
C=CCSc1ncc(-c2ccccc2)cn1,-,136,0,0,0,0
O=C(COc1ccc(Br)cc1Br)NC(=O)NC1CCCC1,-,142.3,0,0,3.41,0
N/C(=N\OC(=O)c1ccc(Br)o1)c1cccnc1,-,131,0,0,0,0
N/C(=N\OC(=O)C1CCCCC1)c1cccnc1,0,0,0,0,0,0
SMILES,sdo1 growth,STAT1 activator,FLuc stim CS,APP 5'UTR act,NF-kB neuron act,FLuc inhib CS
Nc1cc(=O)[nH]c(SCc2nnnn2-c2ccc(Cl)cc2)n1,0,0,0,0,0,0
CCOc1ccc(-c2cc(N3C(=O)Nc4ccccc4N3O)on2)cc1,0,0,0,0,0,76
COc1ccc2nc(NC(=O)Nc3cccc4ccccc34)sc2c1,-,0,0,0,0,0
COc1ccc2nc(Nc3ccccc3OC)sc2c1,-,0,0,202.5,7.9,87.1
COc1ccc(-n2nc3cc(C)c(N)c(Br)c3n2)cc1,0,168,0,185,6.3,0
O=c1[nH][nH]cc1C=Nc1cc(Cl)ccc1O,-,0,0,0,4.2,0
COc1ccc(-n2nc3ccccc3n2)cc1,0,0,0,0,0,0
Cc1cc(C)nc(/N=C(\N)N(Cc2ccccc2)Cc2ccccc2)n1,-,0,0,0,0,0
CCc1nc(SCCO)c2oc3ccccc3c2n1,0,0,0,0,0,0
OC(CN1c2ccccc2Sc2ccccc21)Cn1nnc2ccccc21 (stereo unspecified),0,0,0,0,0,0

# Bioassay records as filed in PubChem.
